What was measured:
Assay type in all cases: ADME, organism-based, Macaca mulatta
[1] = Drug level in normal rhesus monkey white matter assessed as standard uptake value at 96.3 MBq, iv after 2.5 mins by microPET; conditions: in vivo
[2] = Drug level in normal rhesus monkey white matter assessed as standard uptake value at 96.3 MBq, iv after 57.5 mins by microPET; conditions: in vivo
[3] = Drug level in normal rhesus monkey white matter assessed as standard uptake value at 96.3 MBq, iv after 4.5 mins by microPET; conditions: in vivo, 0.075 h
[4] = Drug level in normal rhesus monkey thalamus assessed as standard uptake value at 96.3 MBq, iv after 12 mins by microPET; conditions: in vivo, 0.2 h
[5] = Drug level in normal rhesus monkey cerebellum assessed as standard uptake value at 96.3 MBq, iv after 0.5 mins by microPET; conditions: in vivo
How it was run: (§1)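 One normal rhesus monkey, each tracer given iv via the vena saphena (81.2, 96.3 or 109.4 MBq), with 1 day between tracer injections. Dynamic brain μPET over 180 min used frames of 5 × 60 s, 5 × 120 s, 9 × 300 s and 12 × 600 s. Images were reconstructed by filtered back projection with a RAMP filter. Regional time-activity curves were expressed as SUV.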

[6] = Drug level in normal rhesus monkey frontal cortex assessed as standard uptake value at 96.3 MBq, iv after 115 mins by microPET; conditions: in vivo
[7] = Drug level in normal rhesus monkey frontal cortex assessed as standard uptake value at 96.3 MBq, iv after 17.5 mins by microPET; conditions: in vivo
[8] = Drug level in normal rhesus monkey thalamus assessed as standard uptake value at 96.3 MBq, iv after 115 mins by microPET; conditions: in vivo
[9] = Drug level in normal rhesus monkey pons assessed as standard uptake value at 96.3 MBq, iv after 47.5 mins by microPET; conditions: in vivo
[10] = Drug level in normal rhesus monkey parietal cortex assessed as standard uptake value at 81.2 MBq, iv after 37.5 mins by microPET; conditions: in vivo, 0.625 h
[11] = Drug level in normal rhesus monkey thalamus assessed as standard uptake value at 81.2 MBq, iv after 95 mins by microPET; conditions: in vivo
[12] = Drug level in normal rhesus monkey thalamus assessed as standard uptake value at 81.2 MBq, iv after 1.5 mins by microPET; conditions: in vivo, 0.025 h
[13] = Drug level in normal rhesus monkey white matter assessed as standard uptake value at 81.2 MBq, iv after 3.5 mins by microPET; conditions: in vivo
[14] = Drug level in normal rhesus monkey parietal cortex assessed as standard uptake value at 81.2 MBq, iv after 57.5 mins by microPET; conditions: in vivo
[15] = Drug level in normal rhesus monkey pons assessed as standard uptake value at 81.2 MBq, iv after 4.5 mins by microPET; conditions: in vivo, 0.075 h
[16] = Drug level in normal rhesus monkey thalamus assessed as standard uptake value at 81.2 MBq, iv after 4.5 mins by microPET; conditions: in vivo, 0.075 h
[17] = Drug level in normal rhesus monkey cerebellum assessed as standard uptake value at 81.2 MBq, iv after 115 mins by microPET; conditions: in vivo; how it was run: as §1
[18] = Drug level in normal rhesus monkey parietal cortex assessed as standard uptake value at 81.2 MBq, iv after 12 mins by microPET; conditions: in vivo, 0.2 h
[19] = Drug level in normal rhesus monkey pons assessed as standard uptake value at 81.2 MBq, iv after 155 mins by microPET; conditions: in vivo
[20] = Drug level in normal rhesus monkey thalamus assessed as standard uptake value at 152.9 MBq, iv after 17.5 mins by microPET; conditions: in vivo
[21] = Drug level in normal rhesus monkey parietal cortex assessed as standard uptake value at 152.9 MBq, iv after 4.5 mins by microPET; conditions: in vivo, 0.075 h
[22] = Drug level in normal rhesus monkey white matter assessed as standard uptake value at 152.9 MBq, iv after 42.5 mins by microPET; conditions: in vivo
[23] = Drug level in normal rhesus monkey white matter assessed as standard uptake value at 152.9 MBq, iv after 37.5 mins by microPET; conditions: in vivo, 0.625 h
[24] = Drug level in normal rhesus monkey white matter assessed as standard uptake value at 152.9 MBq, iv after 2.5 mins by microPET; conditions: in vivo
[25] = Drug level in normal rhesus monkey parietal cortex assessed as standard uptake value at 152.9 MBq, iv after 10 mins by microPET; conditions: in vivo
[26] = Drug level in normal rhesus monkey thalamus assessed as standard uptake value at 152.9 MBq, iv after 32.5 mins by microPET; conditions: in vivo
[27] = Drug level in normal rhesus monkey thalamus assessed as standard uptake value at 152.9 MBq, iv after 22.5 mins by microPET; conditions: in vivo, 0.375 h
[28] = Drug level in normal rhesus monkey white matter assessed as standard uptake value at 109.4 MBq, iv after 0.375 mins by microPET; conditions: in vivo, 22 s
[29] = Drug level in normal rhesus monkey cerebellum assessed as standard uptake value at 109.4 MBq, iv after 75 mins by microPET; conditions: in vivo, 1.25 h
How it was run: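 One normal rhesus monkey received each tracer via the vena saphena, with 1 day between injections. Dynamic μPET ran 180 min for 18F tracers (5×60 s, 5×120 s, 9×300 s, 12×600 s) and 90 min for the 11C tracer (5×60 s, 5×120 s, 9×300 s, 3×600 s). Filtered back-projection reconstruction (RAMP filter) was used. Time-activity curves were drawn to give regional SUV.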

[30] = Drug level in normal rhesus monkey pons assessed as standard uptake value at 109.4 MBq, iv after 1.5 mins by microPET; conditions: in vivo, 0.025 h
[31] = Drug level in normal rhesus monkey frontal cortex assessed as standard uptake value at 109.4 MBq, iv after 0.625 mins by microPET; conditions: in vivo, 38 s
[32] = Drug level in normal rhesus monkey white matter assessed as standard uptake value at 109.4 MBq, iv after 9.5 mins by microPET; conditions: in vivo
[33] = Drug level in normal rhesus monkey thalamus assessed as standard uptake value at 109.4 MBq, iv after 3.5 mins by microPET; conditions: in vivo
[34] = Drug level in normal rhesus monkey pons assessed as standard uptake value at 109.4 MBq, iv after 117 mins by microPET; conditions: in vivo, 1.95 h
[35] = Drug level in normal rhesus monkey frontal cortex assessed as standard uptake value at 109.4 MBq, iv after 3.5 mins by microPET; conditions: in vivo; how it was run: as §1
[36] = Drug level in normal rhesus monkey frontal cortex assessed as standard uptake value at 109.4 MBq, iv after 22.5 mins by microPET; conditions: in vivo, 0.375 h
How it was run: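 Single normal rhesus monkey; each tracer given iv via the vena saphena, with 1 day between tracer injections. Dynamic μPET ran 180 min (5×60 s, 5×120 s, 9×300 s, 12×600 s). Images were reconstructed by filtered back projection with a RAMP filter. Regional time-activity curves were expressed as SUV.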

[37] = Drug level in normal rhesus monkey cerebellum assessed as standard uptake value at 109.4 MBq, iv after 105 mins by microPET; conditions: in vivo, 1.75 h
[38] = Drug level in normal rhesus monkey cerebellum assessed as standard uptake value at 109.4 MBq, iv after 93 mins by microPET; conditions: in vivo, 1.55 h

CN(C)c1ccc2nc(-c3ccc([18F])cc3)sc2c1
SUV [1]: 0.94 | SUV [2]: 1.37 | SUV [3]: 1.22 | SUV [4]: 2.38 | SUV [5]: 0.54 | SUV [6]: 1.66 | SUV [7]: 2.22 | SUV [8]: 2.14 | SUV [9]: 1.84

CNc1ccc2nc(-c3ccc([18F])cc3)sc2c1
SUV [10]: 3.965 | SUV [11]: 5.301 | SUV [12]: 2.705 | SUV [13]: 3.019 | SUV [14]: 3.575 | SUV [15]: 5.172 | SUV [16]: 4.054 | SUV [17]: 1.715 | SUV [18]: 4.756 | SUV [19]: 5.431

[11CH3]Nc1ccc(-c2nc3ccc(O)cc3s2)cc1 [PITTSBURGH COMPOUND B]
SUV [20]: 2.159 | SUV [21]: 1.925 | SUV [22]: 1.04 | SUV [23]: 1.095 | SUV [24]: 0.752 | SUV [25]: 2.18 | SUV [26]: 1.517 | SUV [27]: 1.903

Nc1ccc2nc(-c3ccc([18F])cc3)sc2c1
SUV [28]: -0.01 | SUV [29]: 2.92 | SUV [30]: 2.87 | SUV [31]: 1.15 | SUV [32]: 2.99 | SUV [33]: 4.66 | SUV [34]: 4.76 | SUV [35]: 4.99 | SUV [36]: 5.16 | SUV [37]: 2.5 | SUV [38]: 2.52
